Assay: Population PK analysis of venetoclax in AML patients
Format: in vivo
Summary of the method: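 Plasma PK data were pooled from five studies: 771 R/R or treatment-naïve AML patients given ≥1 dose, with daily ramp-up to 400–1200 mg QD. Fitted by nonlinear mixed-effects modelling (FOCE-INT), using a prior CLL/SLL/NHL/healthy-volunteer model as informative priors. Race, azacitidine, decitabine and LDAC were tested stepwise (forward α=0.01, backward α=0.001) as multiplicative factors on CL/F, Vd/F and bioavailability. Validated by pcVPC (500 replicates); AUCss was taken from the planned dose.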

CC1(C)CCC(CN2CCN(c3ccc(C(=O)NS(=O)(=O)c4ccc(NCC5CCOCC5)c([N+](=O)[O-])c4)c(Oc4cnc5[nH]ccc5c4)c3)CC2)=C(c2ccc(Cl)cc2)C1 [Venetoclax]
Median exposure (AUCss) at 400 mg venetoclax (Asian patients): 1.85 µg·days/mL | higher relative bioavailability in Asian than non‐Asian patients (Asian vs non-Asian AML patients): 67% | Median exposure (AUCss) at 400 mg venetoclax (Non‐Asian patients): 1.11 µg·days/mL | effect of co-administration on venetoclax CL/F (P‐gp inhibitors, mild CYP3A inhibitors, azacitidine, decitabine, or LDAC): no effect | increase of venetoclax Vd/F with azacitidine (azacitidine co-administration): 24% | decrease of venetoclax CL/F by moderate CYP3A inhibitors (co-administered moderate CYP3A inhibitors): 19% | decrease of venetoclax CL/F by strong CYP3A inhibitors (co-administered strong CYP3A inhibitors): 83% | effect of covariates on venetoclax exposure (sex, mild to moderate hepatic impairment, mild to severe renal impairment, age, body weight): did not appear to have any effect
